Tests used:
[1] = In vivo protection from compound 48/80 induced lethality test in rats 1 hour after subcutaneous administration.; type: functional; conditions: Rattus norvegicus, sc
Outline: (§1)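 Male inbred Wistar rats (240-260 g), fasted overnight, held at 21 ± 1 °C and 65 ± 5% RH. Dosed sc or orally, vehicle 0.9% NaCl. Endpoint is survival at 4 h. ED50 by Finney from 5 rats per dose, at least 3 doses from a geometric series 0.0025-40 mg/kg. Estimated ED50 uses at least 2 rats per dose.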

[2] = In vivo anti-histaminic protection from 48/80 induced lethality in rats 2 hours after oral administration; type: functional; conditions: Rattus norvegicus; outline: as §1
Cavia porcellus [3] = assay: Protection against intravenous histamine lithality in Guinea pigs 24 hour after oral administration; type: functional; conditions: for ED50: read-out: PD50
Outline: (§2)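 Male albino guinea pigs (280-360 g) given oral doses in 2-fold increments 3, 24 or 48 h before iv histamine dihydrochloride 1.25 mg/kg. Protection is survival at 1 h. PD50 by Finney from 4-6 animals per dose and time point, at least 3 doses from a geometric series 0.0025-5 mg/kg. Estimated PD50 uses at least 2 animals per dose.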

Cavia porcellus [4] = assay: Protection against intravenous histamine lithality in Guinea pigs 3 hour after oral administration; type: functional; conditions: for ED50: read-out: PD50; outline: as §2
Cavia porcellus [5] = assay: Protection against intravenous histamine lithality in Guinea pigs 48 hour after oral administration; type: functional; conditions: read-out: PD50; outline: as §2
[6] = target: Histamine H1 receptor (Cavia porcellus) (UniProt P31389); assay: In vitro inhibition of histamine(H1) induced contraction of guinea pig ileum.; type: functional, tissue-based
Chain of Histamine H1 receptor (Cavia porcellus) (P31389 whole entry): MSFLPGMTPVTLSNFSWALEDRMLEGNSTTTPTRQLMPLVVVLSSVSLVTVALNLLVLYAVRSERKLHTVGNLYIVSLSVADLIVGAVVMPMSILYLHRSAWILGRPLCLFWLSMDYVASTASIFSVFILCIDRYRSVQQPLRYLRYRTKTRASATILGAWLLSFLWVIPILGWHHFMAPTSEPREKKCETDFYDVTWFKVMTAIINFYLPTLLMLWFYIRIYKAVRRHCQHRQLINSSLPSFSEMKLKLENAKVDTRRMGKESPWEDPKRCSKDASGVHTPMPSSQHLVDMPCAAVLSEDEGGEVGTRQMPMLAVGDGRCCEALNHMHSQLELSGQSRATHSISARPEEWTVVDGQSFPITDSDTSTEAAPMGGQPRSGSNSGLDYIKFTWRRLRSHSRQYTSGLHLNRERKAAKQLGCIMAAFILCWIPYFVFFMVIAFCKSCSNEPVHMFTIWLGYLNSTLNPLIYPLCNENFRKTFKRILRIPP
Outline: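 Isolated guinea pig ileum in a bath. Cumulative histamine curves every 5 min, logarithmically increasing doses (5.4 × 10^-8, 1.6 × 10^-7, 5.4 × 10^-7 M, ...) until maximal contraction. Repeated after 5 min antagonist contact, then washout and two further curves. Highest test dose normally 0.04 mg/L. A10 = antagonist concentration giving a 10-fold rightward shift of the histamine curve.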

[7] = In vivo anti-histaminic protection from 48/80 induced lethality in rats 2 hour after oral administration.; type: functional; conditions: Rattus norvegicus; outline: as §1
[8] = In vivo anti-histaminic protection from 48/80 induced lethality in rats 1 hour after subcutaneous administration.; type: functional; conditions: Rattus norvegicus, sc; outline: as §1

| Structure (SMILES) | ED50 [1] | ED50 [2] | further results |
| --- | --- | --- | --- |
| CC(c1ccccc1)n1c(NC2CCN(CCc3ccccc3)CC2)nc2ccccc21 (stereo not drawn) | 2.5 mg/kg | – | – |
| COc1ccccc1CCN1CCC(Nc2nc3ccccc3n2Cc2ccccc2)CC1 | 0.63 mg/kg | 1.25 mg/kg | – |
| CC(c1ccccc1)N1CCC(Nc2nc3ccccc3n2Cc2ccccc2)CC1 (stereo not drawn) | 1.25 mg/kg | > 2.5 mg/kg | – |
| FC(F)(F)c1cccc(CCN2CCC(Nc3nc4ccccc4n3Cc3ccccc3)CC2)c1 | 2.5 mg/kg | – | – |
| Cc1ccc(Cn2c(NC3CCN(CCc4ccccc4)CC3)nc3ccccc32)cc1 | 1.25 mg/kg | 2.5 mg/kg | – |
| CCCCn1c(NC2CCN(CCc3ccccc3)CC2)nc2ccccc21 | 2.5 mg/kg | – | – |
| c1ccc(CCN2CCC(Nc3nc4ccccc4n3Cc3ccccc3)CC2)cc1 | – | 3.5 mg/kg | ED50 (Cavia porcellus [3]): 0.35 mg/kg; ED50 (Cavia porcellus [4]): 0.25 mg/kg; ED50 (Cavia porcellus [5]): 0.25 mg/kg |
| Oc1nc2ccccc2n1CCCN1CCC(Nc2nc3ccccc3n2Cc2ccccc2)CC1 | 1.25 mg/kg | 2.5 mg/kg | ED50 (Cavia porcellus [3]): 0.6 mg/kg; ED50 (Cavia porcellus [4]): 0.16 mg/kg; ED50 (Cavia porcellus [5]): > 0.6 mg/kg |
| CCCCCn1c(NC2CCN(CCc3ccccc3)CC2)nc2ccccc21 | 2.5 mg/kg | – | – |
| Brc1ccc(Cn2c(NC3CCN(CCc4ccccc4)CC3)nc3ccccc32)cc1 | 1.25 mg/kg | – | – |
| O=C(CCCN1CCC(Nc2nc3ccccc3n2Cc2ccccc2)CC1)c1ccc(F)cc1 | 2.5 mg/kg | – | – |
| CCCCN(c1nc2ccccc2[nH]1)C1CCN(CCc2ccccc2)CC1 | 2.5 mg/kg | – | – |
| COc1cc(CCN2CCC(Nc3nc4ccccc4n3Cc3ccccc3)CC2)cc(OC)c1OC | 0.63 mg/kg | 1.25 mg/kg | – |
| Clc1ccc(Cn2c(NC3CCN(CCc4ccccc4)CC3)nc3ccccc32)cc1 | 2.5 mg/kg | – | – |
| CCOc1ccc(CCN2CCC(Nc3nc4ccccc4n3Cc3ccccc3)CC2)cc1 | 1.25 mg/kg | 0.63 mg/kg | – |
| Clc1ccc(CCN2CCC(Nc3nc4ccccc4n3Cc3ccccc3)CC2)cc1 | 2.5 mg/kg | – | – |
| c1ccc(Cn2c(NC3CCN(CC4COc5ccccc5O4)CC3)nc3ccccc32)cc1 (stereo not drawn) | 2.5 mg/kg | – | – |
| CN(c1nc2ccccc2n1Cc1ccc(F)cc1)C1CCN(CCc2ccccc2)CC1 | 1.25 mg/kg | 1.25 mg/kg | – |
| C(=C\c1ccccc1)/CN1CCC(Nc2nc3ccccc3n2Cc2ccccc2)CC1 | 1.25 mg/kg | > 2.5 mg/kg | – |
| CN(C)CCOC(c1ccccc1)c1ccccc1 [DIPHENHYDRAMINE] | 4 mg/kg | 37.4 mg/kg | A10 [6]: 0.66 mg/L; ED50 (Cavia porcellus [4]): > 2.5 mg/kg |
| Fc1ccc(CCN2CCC(Nc3nc4ccccc4n3Cc3ccccc3)CC2)cc1 | 1.25 mg/kg | > 2.5 mg/kg | – |
| CC(Cn1c(NC2CCN(CCc3ccccc3)CC2)nc2ccccc21)c1ccccc1 (stereo not drawn) | 2.5 mg/kg | – | – |
| CCCCN1CCC(Nc2nc3ccccc3n2Cc2ccccc2)CC1 | – | – | ED50 [7]: > 2.5 mg/kg; ED50 [8]: 0.31 mg/kg |
| C=CCN1CCC(Nc2nc3ccccc3n2Cc2ccccc2)CC1 | 0.63 mg/kg | 0.63 mg/kg | – |
| CN(C)CCC(c1ccc(Cl)cc1)c1ccccn1 (stereo not drawn) [CHLORPHENIRAMINE] | 0.77 mg/kg | 37.4 mg/kg | – |
| COc1ccc(CCN2CCC(Nc3nc4ccccc4n3Cc3ccccc3)CC2)cc1 | 1.25 mg/kg | 0.63 mg/kg | ED50 (Cavia porcellus [3]): 0.08 mg/kg; ED50 (Cavia porcellus [4]): 0.25 mg/kg; ED50 (Cavia porcellus [5]): 0.16 mg/kg |
| O=c1[nH]c2ccccc2n1CCCN1CCN(C(c2ccccc2)c2ccccc2)CC1 [OXATOMIDE] | – | – | PD 50 (Cavia porcellus [3]): >5 mg/kg; ED50 [7]: 5.37 mg/kg; PD 50 (Cavia porcellus [4]): 0.18 mg/kg |

| Structure (SMILES) | ED50 [1] | ED50 [2] | further results |
| --- | --- | --- | --- |
| c1ccc(CCN2CCC(Nc3nc4ccccc4n3CCc3ccccc3)CC2)cc1 | > 2.5 mg/kg | – | – |
| COc1ccc(CCN2CCC(Nc3nc4ccccc4n3Cc3ccccc3)CC2)cc1OC | 1.25 mg/kg | > 2.5 mg/kg | – |
| Fc1ccccc1Cn1c(NC2CCN(CCc3ccccc3)CC2)nc2ccccc21 | 1.25 mg/kg | 2.5 mg/kg | – |
| c1ccc(CCN2CCC(Nc3nc4ccccc4n3Cc3ccccn3)CC2)cc1 | 0.16 mg/kg | 2.5 mg/kg | ED50 (Cavia porcellus [3]): 0.12 mg/kg; ED50 (Cavia porcellus [4]): 0.12 mg/kg; ED50 (Cavia porcellus [5]): > 0.16 mg/kg |
| c1ccc(Cn2c(NC3CCN(CCCOc4ccccc4)CC3)nc3ccccc32)cc1 | 0.63 mg/kg | 0.63 mg/kg | – |
| CCn1c(N(C)C2CCN(CCc3ccccc3)CC2)nc2ccccc21 | 0.63 mg/kg | > 2.5 mg/kg | – |
| Cc1ccc(Cn2c(N(C)C3CCN(CCc4ccccc4)CC3)nc3ccccc32)cc1 | 2.5 mg/kg | – | – |
| Oc1nc2ccccc2n1CCN1CCC(Nc2nc3ccccc3n2Cc2ccccc2)CC1 | 0.31 mg/kg | 2.5 mg/kg | ED50 (Cavia porcellus [3]): > 0.6 mg/kg; ED50 (Cavia porcellus [4]): 0.35 mg/kg |
| c1ccc(Cn2c(NC3CCN(CCc4cccs4)CC3)nc3ccccc32)cc1 | 0.63 mg/kg | – | – |
| Cc1cccc(CCN2CCC(Nc3nc4ccccc4n3Cc3ccccc3)CC2)c1 | 1.25 mg/kg | 2.5 mg/kg | – |
| OC(COc1ccccc1)CN1CCC(Nc2nc3ccccc3n2Cc2ccccc2)CC1 (stereo not drawn) | 1.25 mg/kg | 0.63 mg/kg | ED50 (Cavia porcellus [3]): 0.6 mg/kg; ED50 (Cavia porcellus [4]): 0.35 mg/kg; ED50 (Cavia porcellus [5]): > 0.6 mg/kg |
| CN1CCC(=C2c3ccccc3CCc3cccnc32)CC1 [AZATADINE] | 0.049 mg/kg | 0.48 mg/kg | ED50 (Cavia porcellus [3]): 1.36 mg/kg; ED50 (Cavia porcellus [4]): 0.014 mg/kg; ED50 (Cavia porcellus [5]): > 2.5 mg/kg |
| CN1CCC(Nc2nc3ccccc3n2C)CC1 | > 2.5 mg/kg | – | – |
| CCn1c(NC2CCN(CCc3ccccc3)CC2)nc2ccccc21 | 2.5 mg/kg | – | – |
| CCCCn1c(N(C)C2CCN(CCc3ccccc3)CC2)nc2ccccc21 | 2.5 mg/kg | – | – |
| c1ccc(Cn2c(NC3CCN(C4CCCCC4)CC3)nc3ccccc32)cc1 | – | – | ED50 [7]: > 2.5 mg/kg; ED50 [8]: 0.63 mg/kg |
| Fc1ccc(CN2CCC(Nc3nc4ccccc4n3Cc3ccccc3)CC2)cc1 | 2.5 mg/kg | – | – |
| N#CC1(c2ccccc2)CCC(N2CCC(Nc3nc4ccccc4n3Cc3ccccc3)CC2)CC1 (stereo not drawn) | 2.5 mg/kg | – | – |
| COc1cccc(CCN2CCC(Nc3nc4ccccc4n3Cc3ccccc3)CC2)c1 | 0.63 mg/kg | 0.31 mg/kg | – |
| CN1CCC(Nc2nc3ccccc3n2Cc2ccccc2)CC1 | – | – | ED50 [7]: > 2.5 mg/kg; ED50 [8]: 0.31 mg/kg |
| CN(c1nc2ccccc2n1Cc1ccccc1)C1CCN(CCc2ccccc2)CC1 | 2.5 mg/kg | – | – |
| c1ccc(CCCN2CCC(Nc3nc4ccccc4n3Cc3ccccc3)CC2)cc1 | 2.5 mg/kg | – | ED50 (Cavia porcellus [3]): 0.35 mg/kg; ED50 (Cavia porcellus [4]): 0.35 mg/kg; ED50 (Cavia porcellus [5]): > 0.6 mg/kg |
| CC(c1ccc(F)cc1)n1c(NC2CCN(CCc3ccccc3)CC2)nc2ccccc21 (stereo not drawn) | 1.25 mg/kg | > 2.5 mg/kg | – |
| Fc1ccc(Cn2c(NC3CCN(CCc4ccccc4)CC3)nc3ccccc32)cc1 | 0.31 mg/kg | 0.63 mg/kg | ED50 (Cavia porcellus [3]): 0.08 mg/kg; ED50 (Cavia porcellus [4]): 0.45 mg/kg; ED50 (Cavia porcellus [5]): 0.12 mg/kg |
| CCn1nnn(CCN2CCC(Nc3nc4ccccc4n3Cc3ccccc3)CC2)c1=O | 0.31 mg/kg | > 2.5 mg/kg | – |
| CCn1c(N(Cc2ccccc2)C2CCN(CCc3ccccc3)CC2)nc2ccccc21 | > 2.5 mg/kg | – | – |
| CN(c1nc2ccccc2n1Cc1ccc(Br)cc1)C1CCN(CCc2ccccc2)CC1 | 2.5 mg/kg | – | – |

Reference: ChEMBL document CHEMBL1122877, “New antihistaminic N-heterocyclic 4-piperidinamines. 1. Synthesis and antihistaminic activity of N-(4-piperidinyl)-1H-benzimidazol-2-amines” (1985)
